What was measured:
[1] = test system: HCT-116; experiment: Cytotoxicity against human HCT116 cells after 24 hrs by MTT assay; assay type: functional, cell-based; conditions: HCT-116, 24 h
In short: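 HCT116 cells were kept in RPMI 1640 with 10% FCS and 2 mM L-glutamine, plated at 2 × 10³ cells/well, 37 °C, 5% CO₂. Drug was given for 24 h, then removed, and cells regrew 3 days in fresh medium. Read-out was MTT for 4 h, formazan dissolved in DMSO, OD read. IC50 is 50% OD reduction vs untreated/vehicle controls. At least three repeats.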

[2] = biological target: NAD(P)H dehydrogenase [quinone] 1 (Homo sapiens, UniProt P15559); experiment: Inhibition of human recombinant NQO1 by spectrophotometry
NAD(P)H dehydrogenase [quinone] 1, sequence (P15559 whole entry): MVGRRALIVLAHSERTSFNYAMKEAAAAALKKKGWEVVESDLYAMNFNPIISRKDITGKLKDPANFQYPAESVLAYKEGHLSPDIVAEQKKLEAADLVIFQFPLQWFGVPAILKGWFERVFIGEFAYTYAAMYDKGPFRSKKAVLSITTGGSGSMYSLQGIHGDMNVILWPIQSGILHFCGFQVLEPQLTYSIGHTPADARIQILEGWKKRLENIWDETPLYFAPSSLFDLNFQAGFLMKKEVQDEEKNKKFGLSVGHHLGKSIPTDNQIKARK

[3] = biological target: T1, Ribosyldihydronicotinamide dehydrogenase [quinone] (Homo sapiens, UniProt P16083); experiment: Inhibition of human recombinant NQO2 by spectrophotometry
T1 sequence (P16083 whole entry): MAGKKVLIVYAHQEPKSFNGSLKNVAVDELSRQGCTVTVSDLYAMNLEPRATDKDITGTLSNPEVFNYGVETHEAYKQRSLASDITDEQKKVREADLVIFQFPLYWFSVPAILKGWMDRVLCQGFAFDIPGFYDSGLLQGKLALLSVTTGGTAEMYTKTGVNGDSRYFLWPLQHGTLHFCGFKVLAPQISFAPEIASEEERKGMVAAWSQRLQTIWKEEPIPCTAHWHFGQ
In short: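 Recombinant human NQO2 was diluted in 50 mM phosphate to give about 0.1 absorbance/min. Reaction mix: 50 mM phosphate pH 7.4 with 200 µM NRH as cofactor, 40 µM DCPIP and inhibitor in DMSO (1.0% v/v final), 37 °C. DCPIP reduction was followed at 600 nm.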

[4] = test system: Nucleic Acid; experiment: Binding affinity to salmon sperm DNA assessed as change in melting temperature at 10 uM under high salt concentration by spectrophotometry; assay type: nucleic-acid assay; conditions: Salmonidae
In short: (§1)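 Salmon sperm DNA at 20 µg/ml was treated with 10 µM compound at high (physiological) or low salt; the low-salt buffer was 7.5 mM NaH₂PO₄, 1 mM EDTA, pH 7.0. Cuvettes were heated from 37 to 98 °C with A260 read every degree. Tm change is in °C, SD from three independent experiments.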

[5] = test system: Nucleic Acid; experiment: Binding affinity to salmon sperm DNA assessed as change in melting temperature at 10 uM under low salt concentration by spectrophotometry; assay type: nucleic-acid assay; conditions: Salmonidae; in short: as §1
[6] = test system: Nucleic Acid; experiment: Binding affinity to salmon sperm DNA assessed as melting temperature at 10 uM under low salt concentration by spectrophotometry; assay type: nucleic-acid assay; conditions: Salmonidae
[7] = test system: HCT-116; experiment: Cytotoxicity against human HCT116 cells after 96 hrs by MTT assay; assay type: functional, cell-based; conditions: HCT-116, 96 h
In short: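 HCT116 cells were grown in RPMI 1640 with 10% FCS and 2 mM L-glutamine, seeded at 2 × 10³ cells/well, 37 °C, 5% CO₂. Drug exposure was continuous for 4 days at 37 °C. MTT was then added for 4 h and formazan dissolved in DMSO for OD reading. IC50 is 50% OD drop relative to untreated and/or vehicle cells. At least three repeats.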

Compound	IC50 [2] [µM]	IC50 [3] [µM]	ΔTm [4] [°C]	ΔTm [5] [°C]	Tm [6] [°C]	IC50 [1] [µM]	IC50 [7] [µM]
COc1ccc2c(c1)c(=O)c1c(NCCN(C)C)ccc3nnn2c31	0.111	1.33	0.08	2.9	83	1	0.333
O=c1c2ccccc2n2nnc3ccc(NCCc4ccccc4)c1c32	3.28	0.567	0.31	1.7	–	3.5	0.803
CC(C)CCNc1ccc2nnn3c4ccccc4c(=O)c1c23	–	0.427	0.23	2	–	3.2	0.815
COc1ccc2c(c1)c(=O)c1c(NCCc3ccccc3)ccc3nnn2c31	3.93	0.35	0.08	1.7	–	12.5	0.711
CN(C)CCNc1ccc2nnn3c4ccccc4c(=O)c1c23	1.8	1.83	0.33	1.7	–	20.5	12.4
CN(C)CCNc1ccc2nnn3c4ccc(F)cc4c(=O)c1c23	–	0.783	0.03	2.6	–	1.2	0.465
COc1cccc2c1C(=O)c1c(O)c3c(c(O)c1C2=O)C[C@@](O)(C(=O)CO)C[C@@H]3O[C@H]1C[C@H](N)[C@H](O)[C@H](C)O1	–	–	–	8	88	–	–
COc1ccc2c(c1)c(=O)c1c(NCCCO)ccc3nnn2c31	–	0.517	0.19	3.2	–	1.5	0.627
O=c1c2ccccc2n2nnc3ccc(NCCCO)c1c32	–	0.483	1.48	3	–	0.99	0.63
COc1ccc(Nc2ccc3nnn4c5ccccc5c(=O)c2c34)cc1	–	0.098	0.19	0.2	–	1.9	0.63

Now from value to compound, other results behind:

IC50 [2] [µM]	IC50 [3] [µM]	ΔTm [4] [°C]	ΔTm [5] [°C]	Tm [6] [°C]	Compound	IC50 [1] [µM]	IC50 [7] [µM]
–	0.117	0.45	0.1	–	C[N+](C)([O-])CCNc1ccc2nnn3c4ccc(Br)cc4c(=O)c1c23	48	12
–	0.098	0.3	0.15	80	COc1ccc2c(c1)c(=O)c1c(NCC[N+](C)(C)[O-])ccc3nnn2c31	57	18.8
–	1.48	0.2	2.6	–	CN(C)CCNc1ccc2nnn3c4ccc(Br)cc4c(=O)c1c23	1.6	0.495
–	0.167	0.22	0.5	–	C[N+](C)([O-])CCNc1ccc2nnn3c4ccccc4c(=O)c1c23	80	23.8
–	0.987	0.42	3	–	O=c1c2cc(Br)ccc2n2nnc3ccc(NCCCO)c1c32	2.8	0.715
–	0.767	0.09	1.9	–	CC(C)CCNc1ccc2nnn3c4ccc(Br)cc4c(=O)c1c23	27	7

Reference: ChEMBL document CHEMBL1159058, “Triazoloacridin-6-ones as novel inhibitors of the quinone oxidoreductases NQO1 and NQO2” (Bioorg Med Chem, 2010)
